These results are taken from paper PMC6583925 (Journal of medicinal chemistry, 2019).

Molecules are shown by their SMILES.

Series [1] deals with broader panel of cell lines. The series can be described thus: cell viability assay. It counts as cell-based. As to conditions: all cell lines, 72 h.
In another series the test system is THP1 cells. Briefly: cell viability assay. In kind it is cell-based, human. The note with it: 72 h, CellTiter-Glo. The essentials: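 THP-1 cells maintained in RPMI 1640 with 10% heat-inactivated FBS and 0.05 mM 2-mercaptoethanol at 2×105 to 1×10^6 cells/ml. Seeded at 3,000 cells per well; test compound added after 24 h at final 0.1 to 10 μM. After 72 h incubation, viability was read by CellTiter-Glo luminescence and normalized to vehicle-treated controls.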
(In general: ATP-based viability assays read luminescence as a measure of living cells.)

Series [2] concerns brain lyso-PS/PI and C20:4 PS content. As to conditions: mice; cited from earlier work.
For series [3] the following is noted: mice, four weeks of inhibitor treatment; cited from earlier work.
The conditions of series [4]: 30 mg/kg, cited from earlier work.
Another series concerns serine hydrolases. Briefly: selectivity by gel-based ABPP with FP-Rh in mouse brain proteome. In kind it is biochemical. The note with it: FP-Rh probe. The essentials:
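Mouse brain homogenised in DPBS and cleared at 1,400 × g. Membranes pelleted at 16,000 × g (45 min, 4 °C) and resuspended in DPBS; used at 1 mg/mL. Test compound pretreatment: (thio)ureas 20 min at room temperature, NHH-carbamates 45 min at 37 °C. FP-Rh labelling (1 μM final) 45 min at 37 °C. Readout: 10% SDS-PAGE, in-gel fluorescence, band intensities quantified.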

Another series concerns the target T1, ABHD12 (Homo sapiens, UniProt Q8N2K0).
T1 sequence (Q8N2K0 1-398): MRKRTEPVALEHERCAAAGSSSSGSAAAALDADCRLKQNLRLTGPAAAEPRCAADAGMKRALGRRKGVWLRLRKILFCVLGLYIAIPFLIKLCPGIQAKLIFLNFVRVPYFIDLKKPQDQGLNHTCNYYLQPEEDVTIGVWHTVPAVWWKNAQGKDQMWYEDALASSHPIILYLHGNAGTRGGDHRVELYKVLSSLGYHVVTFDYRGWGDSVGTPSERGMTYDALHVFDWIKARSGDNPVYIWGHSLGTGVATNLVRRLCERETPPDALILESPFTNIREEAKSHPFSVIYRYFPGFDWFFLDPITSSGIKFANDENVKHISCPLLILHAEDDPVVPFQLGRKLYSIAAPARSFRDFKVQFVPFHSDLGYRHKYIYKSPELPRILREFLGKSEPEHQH
The note with it: cited from earlier work.

The subject of a further series is THP-1 macrophages. Briefly: cytokine measurements in M1-polarized THP-1 macrophages. It counts as cell-based, human. As to conditions: M1 stage THP-1 macrophages; DO264 0.1, 0.5, 1 μM, DO271 1 μM; 6 and 24 h.
The test system of series [5] is lymphocytic choriomeningitis virus (LCMV) clone 13. The note with it: mice; cited from earlier work.

Regarding `FC(F)(F)Oc1ccc(Oc2ccnc(N3CCC(NC(=S)Nc4cccnc4)CC3)c2Cl)c(Cl)c1` [DO264], the “cytotoxicity at 1 μM” value in series [1] was “without displaying cytotoxicity”. Besides, in the series on THP1 cells, the “concentration that impaired the viability of THP1 cells” value is at least 5 µM. Moreover, the “brain lyso-PS/PI and C20:4 PS content” value in series [2] was “substantial elevations”. Besides, the auditory defects entry in series [3] was “did not exhibit the auditory defects observed in ABHD12–/– mice”. Further, the toxicity in mice entry in [4] (treatment for several weeks) was “without overt signs of toxicity”. For the same compound, the “total exposure levels in the periphery and brain” value in series [4] (mice, p.o. or i.p. dosing) is 3 to 9 µM. Further, the “selectivity / off-targets among serine hydrolases” value in the series on serine hydrolases is on record as “excellent selectivity over other serine hydrolases”. At ABHD12, the “concentration giving full engagement of ABHD12” value is 1 µM. For the same compound, in the series on THP-1 macrophages, the CCL3 level result is given as “elevated”, the CCL4 level entry is listed as “elevated”, the IL-1β level result is recorded as “concentration-dependent increases” and the TNF-α level entry is given as “concentration-dependent increases”. For the same compound, the “immunological responses to LCMV clone 13 infection” value in [5] is “heightened immunological responses”.
